Results: ChEMBL document CHEMBL4619794, “2-Aminooxazole as a Novel Privileged Scaffold in Antitubercular Medicinal Chemistry” (ACS Med Chem Lett, 2020)
≈ marks a conversion by molar mass, not a printed value.

Columns and labels:
[1] = Metabolic stability in human liver microsomes assessed as half life at 1 uM measured upto 60 mins by HPLC-MS/MS analysis; assay type: ADME, Microsome
How it was run: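 Half-life of the compound in human liver microsomes, expressed in minutes. Reported as mean ± SD, n = 3.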

[2] = Kinetic solubility of compound in water incubated for 4 hrs by HPLC-MS/MS analysis; assay type: physicochemical; conditions: read-out: Kinetic_solubility
[3] = test system: Mycobacterium tuberculosis; experiment: Antimycobacterial activity against Mycobacterium tuberculosis H37Rv ATCC 27294 assessed as reduction in bacterial growth incubated for […] by alamar blue assay; assay type: functional
[4] = Glutathione reactivity of compound assessed as GSH adduct formation incubated for 24 hrs by HPLC-MS analysis; assay type: physicochemical; set-up: concentration or dose not given beside the values
How it was run: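 Compounds incubated 24 h with GSH in 1:100 molar excess, then analysed by HPLC–MS/MS in full-scan mode. Both the singly charged [M + H]+ and doubly charged [M + 2H]2+ conjugate ions were monitored. Percentage conjugate = (sum of both conjugate ion peak areas)/(parent [M + H]+ peak area).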

[5] = Kinetic solubility of compound in PBS at pH 7.4 incubated for 4 hrs by HPLC-MS/MS analysis; assay type: physicochemical; conditions: read-out: Kinetic_solubility
[6] = Metabolic stability in human liver microsomes assessed as intrinsic clearance at 1 uM measured upto 60 mins by HPLC-MS/MS analysis; assay type: ADME, Microsome; conditions: read-out: CLH
How it was run: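 Intrinsic clearance derived from the microsomal in vitro half-life as (0.693/t1/2) × (mL incubation/mg microsomes) × (45 mg microsomes/g liver) × (20 g liver/kg body weight). Expressed in mL min–1 kg–1.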

[7] = test system: Mycobacterium tuberculosis; experiment: Antimycobacterial activity against Mycobacterium tuberculosis assessed as reduction in bacterial growth by microdilution method; assay type: functional
Vero = experiment: Cytotoxicity against African green monkey Vero cells; assay type: cell-based; conditions: chlorocebus sabaeus
[8] = test system: Mycobacterium tuberculosis; experiment: Antimycobacterial activity against Mycobacterium tuberculosis assessed as reduction in bacterial growth incubated for 21 days by REMA assay; assay type: functional; conditions: 504 h

Row | SMILES | half-life at 1 µM [1] | solubility kinetic at 4 h [2] | MIC [3] | Activity [4] | solubility kinetic at 4 h [5] | CLint scaled at 1 µM [6] | MIC [7] | Activity (Vero) | MIC [8]
1 | COc1ccc(-c2csc(Nc3ccc(C)cc3)n2)cc1 | 14.5 min | 20 µM (≈ 5.93 µg/mL) | 13 µM (≈ 3.85 µg/mL) | 13.9% | 1.2 µM (≈ 0.356 µg/mL) | 42.9 mL/min/kg |  |  | 
2 | Cc1ccc(Nc2nc(-c3cc(C(F)(F)F)ccc3F)cs2)cc1 | 22.4 min | 24 µM (≈ 8.46 µg/mL) | 27.5 µM (≈ 9.69 µg/mL) | 10.4% | 7.5 µM (≈ 2.64 µg/mL) | 27.9 mL/min/kg |  |  | 
3 | CCOC(=O)c1cc(-c2csc(Nc3ccc(C)cc3)n2)on1 | 3.3 min | 54.9 µM (≈ 18.1 µg/mL) |  | 3.7% | 27.7 µM (≈ 9.12 µg/mL) | 189 mL/min/kg | 1.5 µM (≈ 0.494 µg/mL) |  | 
4 | Cc1ccc(Nc2nc(-c3cc(C(=O)Nc4ccccn4)no3)cs2)cc1 | 16.1 min | 2.9 µM (≈ 1.09 µg/mL) |  | 7.1% | 2.4 µM (≈ 0.906 µg/mL) | 38.8 mL/min/kg | 0.16 µM (≈ 0.0604 µg/mL) |  | 
5 | Cc1ccc(Nc2nc(-c3cc(C(F)(F)F)ccc3F)co2)cc1 | 22.6 min | 5.2 µM (≈ 1.75 µg/mL) | 12.3 µM (≈ 4.14 µg/mL) | 14.2% | 5.9 µM (≈ 1.98 µg/mL) | 27.6 mL/min/kg |  |  | 
6 | COc1ccc(-c2coc(Nc3ccc(C)cc3)n2)cc1 | 20.9 min | 0.7 µM (≈ 0.196 µg/mL) | > 100 µM | 14.2% | 1.1 µM (≈ 0.308 µg/mL) | 29.9 mL/min/kg |  |  | 
7 | CCOC(=O)c1cc(-c2coc(Nc3ccc(C)cc3)n2)on1 | 2.7 min | 9.1 µM (≈ 2.85 µg/mL) | 2.3 µM (≈ 0.721 µg/mL) | 15.8% | 6.8 µM (≈ 2.13 µg/mL) | 226 mL/min/kg |  | Non-Toxic | 
8 | Cc1ccc(Nc2nc(-c3cc(C(=O)Nc4ccccn4)no3)co2)cc1 | 15 min | 24 µM (≈ 8.67 µg/mL) |  | 2.1% | 9.3 µM (≈ 3.36 µg/mL) | 41.5 mL/min/kg |  | Non-Toxic | 6.9 µM (≈ 2.49 µg/mL)
